Series [1] can be described thus: Metabolic stability in human whole blood assessed as half-life at 1 to 5 uM measured upto 120 mins by LC-MS/MS analysis. The following applies: dose 1-5 µM. It is filed as ADME, tissue-based. The method, boiled down: (§1)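 Pooled human whole blood (K3-EDTA) was spiked to 1 or 5 μM compound. Aliquots taken at 0, 15, 30, 60 and 120 min were quenched in acetonitrile with 0.1% formic acid and internal standard, then analysed by LC-MS/MS. Percent parent remaining is the peak-area ratio versus T = 0; half-life comes from an exponential decay fit.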

The target of series [2] is T1, Protein-glutamine gamma-glutamyltransferase (Homo sapiens) (UniProt P21980).
T1 sequence (whole entry): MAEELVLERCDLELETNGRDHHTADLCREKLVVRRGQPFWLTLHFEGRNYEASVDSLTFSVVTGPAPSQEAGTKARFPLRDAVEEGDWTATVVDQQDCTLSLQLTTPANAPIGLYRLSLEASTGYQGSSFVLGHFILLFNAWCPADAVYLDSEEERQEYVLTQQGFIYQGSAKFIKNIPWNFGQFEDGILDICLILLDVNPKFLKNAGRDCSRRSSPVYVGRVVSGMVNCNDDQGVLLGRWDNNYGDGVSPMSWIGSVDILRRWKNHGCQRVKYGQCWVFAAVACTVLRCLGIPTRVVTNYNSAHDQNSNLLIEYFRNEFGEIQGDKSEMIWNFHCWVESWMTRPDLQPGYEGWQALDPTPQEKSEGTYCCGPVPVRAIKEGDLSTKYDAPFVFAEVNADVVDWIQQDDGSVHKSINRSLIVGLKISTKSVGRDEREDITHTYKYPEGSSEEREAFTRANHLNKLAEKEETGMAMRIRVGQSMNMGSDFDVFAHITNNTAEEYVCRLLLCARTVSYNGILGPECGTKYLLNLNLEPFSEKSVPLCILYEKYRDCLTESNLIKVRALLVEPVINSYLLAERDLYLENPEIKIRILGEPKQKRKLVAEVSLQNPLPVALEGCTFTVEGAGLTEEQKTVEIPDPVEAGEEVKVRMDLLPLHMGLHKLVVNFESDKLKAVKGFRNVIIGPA
As to the kind of experiment: Irreversible inhibition of human TG2 using Cbz-Glu-(gamma-p-nitrophenylester)Gly (AL5) as substrate assessed as substrate hydrolysis by measuring observed binding constant incubated for 20 mins by colorimetric assay.

Series [3] deals with T2, Protein-glutamine gamma-glutamyltransferase K (Homo sapiens) (UniProt P22735).
T2 sequence (whole entry): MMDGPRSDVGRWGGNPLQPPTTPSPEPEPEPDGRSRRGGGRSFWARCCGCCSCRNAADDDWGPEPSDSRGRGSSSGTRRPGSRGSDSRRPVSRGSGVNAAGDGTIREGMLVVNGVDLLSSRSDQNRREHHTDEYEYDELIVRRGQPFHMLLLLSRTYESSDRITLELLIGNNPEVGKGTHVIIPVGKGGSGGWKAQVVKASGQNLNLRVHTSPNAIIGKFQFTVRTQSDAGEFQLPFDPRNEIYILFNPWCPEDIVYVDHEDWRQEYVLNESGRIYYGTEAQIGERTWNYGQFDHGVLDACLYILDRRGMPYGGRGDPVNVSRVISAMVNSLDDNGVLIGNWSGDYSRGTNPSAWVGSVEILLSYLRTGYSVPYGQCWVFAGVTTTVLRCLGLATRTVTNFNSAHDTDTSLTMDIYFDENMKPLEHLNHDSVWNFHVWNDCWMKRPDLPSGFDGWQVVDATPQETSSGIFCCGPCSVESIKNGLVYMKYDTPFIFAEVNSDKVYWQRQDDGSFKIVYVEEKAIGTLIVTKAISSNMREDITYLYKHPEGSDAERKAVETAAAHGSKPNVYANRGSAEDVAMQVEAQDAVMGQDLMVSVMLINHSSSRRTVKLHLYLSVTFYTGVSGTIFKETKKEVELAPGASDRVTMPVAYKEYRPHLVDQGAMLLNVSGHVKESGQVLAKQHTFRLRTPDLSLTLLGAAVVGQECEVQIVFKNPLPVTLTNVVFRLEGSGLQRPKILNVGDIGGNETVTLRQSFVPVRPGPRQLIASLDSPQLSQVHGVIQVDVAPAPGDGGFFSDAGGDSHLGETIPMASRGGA
As to the kind of experiment: Irreversible inhibition of human TG1 using Cbz-Glu-(gamma-p-nitrophenylester)Gly (AL5) as substrate assessed as substrate hydrolysis by measuring observed binding constant incubated for 100 mins by colorimetric assay.

Series [4] can be described thus: Metabolic stability in pooled cryopreserved human hepatocytes assessed as half-life at 1 uM measured upto 120 mins by LC-MS/MS analysis. It is filed as ADME, cell-based, Hepatocyte. The method, boiled down:
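Samples were taken at 0, 5, 15, 30, 60 and 120 min, acetonitrile-quenched with internal standard, and analysed by LC-MS/MS. Half-life came from exponential decay of the parent/IS ratio relative to T = 0.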

Series [5] can be described thus: Metabolic stability in human whole blood assessed as drug degradation measured upto 120 mins by LC-MS/ms analysis. The following applies: 2 h. The format is ADME, tissue-based. The method, boiled down: as §1
The target of series [6] is T3, Coagulation factor XIII A chain (Homo sapiens) (UniProt P00488).
T3 sequence (whole entry): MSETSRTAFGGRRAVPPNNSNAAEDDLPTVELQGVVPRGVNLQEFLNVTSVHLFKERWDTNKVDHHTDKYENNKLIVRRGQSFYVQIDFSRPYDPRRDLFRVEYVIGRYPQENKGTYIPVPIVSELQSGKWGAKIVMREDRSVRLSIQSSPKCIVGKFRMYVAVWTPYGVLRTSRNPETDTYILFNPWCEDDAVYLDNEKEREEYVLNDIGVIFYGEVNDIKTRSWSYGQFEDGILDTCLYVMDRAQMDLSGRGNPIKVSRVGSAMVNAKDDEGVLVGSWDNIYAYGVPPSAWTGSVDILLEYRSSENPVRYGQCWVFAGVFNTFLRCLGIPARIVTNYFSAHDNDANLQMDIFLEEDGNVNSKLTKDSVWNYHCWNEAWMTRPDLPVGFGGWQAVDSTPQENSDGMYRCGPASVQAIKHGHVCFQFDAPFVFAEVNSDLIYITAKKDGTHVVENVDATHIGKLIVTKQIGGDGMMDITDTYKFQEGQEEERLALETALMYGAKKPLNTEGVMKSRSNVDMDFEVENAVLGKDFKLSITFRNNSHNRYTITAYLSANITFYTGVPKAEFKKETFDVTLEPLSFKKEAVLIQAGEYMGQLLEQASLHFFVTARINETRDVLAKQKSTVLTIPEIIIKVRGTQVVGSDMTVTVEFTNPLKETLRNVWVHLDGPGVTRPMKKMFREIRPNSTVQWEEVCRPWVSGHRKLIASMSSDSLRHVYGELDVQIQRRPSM
The series can be described thus: Irreversible inhibition of human factor XIIIa using peptidic FRET-quenched probe A101 as substrate assessed as observed binding constant by fluorescence based assay.

Series [7] can be described thus: GSH reactivity in aqueous buffer assessed as GSH adduct formation by measuring corrected intrinsic second order rate constant (K2 corrected) by HPLC analysis. It is filed as physicochemical. The method, boiled down:
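GSH stock diluted to final 15 mM in aqueous buffer (pH 8.0 used, 7.4 too slow), reaction started with inhibitor at final 0.5 mM, 2% v/v DMSO. Incubated at 22 °C and aliquots taken over at least 5–6 half-lives. HPLC with UV 214/254 nm tracked adduct growth and inhibitor loss, fitted mono-exponentially to give pseudo-first-order kobs. kobs was divided by [thiol] and then by the thiolate fraction (pKa 8.7) to give kcorr2. Run in duplicate.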

As for `C=CC(=O)NCC(=O)N1CCN(C(=O)C23CC4CC(CC(C4)C2)C3)CC1`, the half-life at up to 5 µM in series [1] was greater than 120 min. The K in series [2] is 0.5 min⁻¹; in series [3] it was 0.023 min⁻¹; in series [6] it was 0.051 min⁻¹; in series [7], 0.079 10^-3/M/min. In addition, in series [4], the half-life at 1 µM is greater than 120 min. Further, the Stability result in series [5] is “Stable”.

With `O=C(CCl)NCC(=O)N1CCN(C(=O)C23CC4CC(CC(C4)C2)C3)CC1`, the half-life at up to 5 µM in series [1] was greater than 120 min. Besides, the K in series [2] is 0.537 min⁻¹; in series [3], 0.018 min⁻¹; in series [6], 0.013 min⁻¹; in series [7], 1.48 10^-3/M/min. Further, in series [4], the half-life at 1 µM is greater than 120 min. Besides, the Stability result in series [5] is recorded as “Stable”.

The values above are taken from ChEMBL document CHEMBL5230175, “The war on hTG2: warhead optimization in small molecule human tissue transglutaminase inhibitors” (RSC Med Chem, 2023).
